# From PubChem
# The list is not random: actives were taken first. Their share in the collection is about 2.1%.
# HTR2A ag = mouse HTR2A agonism via beta-arrestin recruitment. P35363. CHO-K1 mHTR2A beta-arrestin complementation, luminescence; percent of 30 µM serotonin response. activation, % at 7.6 µM. hit rate 0.66% among 360,000. AID 624169;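 active means activation above a run cutoff, the mean activation of all tested compounds plus 3 SD, cut at about 14% in these data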
# Target sequence (P35363 whole entry, looked up): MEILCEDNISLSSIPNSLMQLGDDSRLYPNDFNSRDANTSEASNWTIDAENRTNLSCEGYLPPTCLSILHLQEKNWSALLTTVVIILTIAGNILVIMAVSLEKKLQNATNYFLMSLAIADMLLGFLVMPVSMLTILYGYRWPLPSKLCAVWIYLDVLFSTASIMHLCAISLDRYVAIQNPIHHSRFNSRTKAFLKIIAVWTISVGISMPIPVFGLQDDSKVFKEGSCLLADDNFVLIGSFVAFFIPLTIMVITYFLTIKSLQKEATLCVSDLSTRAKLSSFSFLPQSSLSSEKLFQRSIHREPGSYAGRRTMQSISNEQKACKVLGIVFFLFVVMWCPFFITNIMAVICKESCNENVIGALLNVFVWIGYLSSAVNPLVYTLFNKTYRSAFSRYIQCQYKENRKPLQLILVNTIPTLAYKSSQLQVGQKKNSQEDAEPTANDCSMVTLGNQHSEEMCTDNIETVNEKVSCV
# EBI2 block = blocks human EBI2 receptor beta-arrestin signaling; hit rate 0.81% among 360,000; EBI2 beta-arrestin recruitment, luminescence, 7a,25-OHC stimulated; P32249; inhibition, % at 5 µM; AID 651636; in the data active means inhibition above about 38%;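 further: enzyme fragment complementation signal reports receptor beta-arrestin coupling in cells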
# CCR6 antag = CCR6 (human) receptor antagonism; P51684; CHO-K1 CCR6 PathHunter beta-arrestin, luminescence, CCL20-stimulated; inhibition, % at 20 µM; hit rate 0.49% among 340,000; AID 493098;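 active means compounds whose inhibition of the agonist-driven luminescence signal at 20 µM reaches about 50%, limit read from the data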;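 further: cells stimulated with CCL20 at 14 nM final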
# APJ antag = blocks the human apelin receptor APJ; P35414; CHO-K1 APJ beta-arrestin complementation, luminescence; inhibition, % at 20 µM; hit rate 0.32% among 330,000;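 active means inhibition above about 40% at 20 µM, limit read from the data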;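 further: cells challenged with 10 nM apelin-13 agonist together with compound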
# CXCR6 block = CXCR6 (human) receptor inhibition; O00574; CHO-K1 PathHunter CXCR6 beta-arrestin, luminescence; inhibition, % at 20 µM; hit rate 0.36% among 360,000; AID 602244; in the data active means inhibition above about 34%, passing the limit was not always enough;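 further: antagonist mode with CXCL16 agonist at 10 nM final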
# APJ agonist = APJ receptor agonism. P35414. CHO-K1 APJ PathHunter beta-arrestin, luminescence; 0% DMSO wells, 100% apelin. activation, % at 20 µM. hit rate 0.11% among 330,000. AID 2520;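 active means activation more than six SD over the plate average, tested at 20 µM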
#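 assay system = CHO-K1 APJ beta-arrestin complementation cell line | input = cell density 1000 per well | dosing = compound 20 µM once, DMSO 1% | timing = compound 90 min 25 °C, reagent 1 h | measured by = luminescence from split beta-galactosidase complementation, Galacton Star/Emerald II substrate | read-out basis = APJ agonist activity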
# MOR ag counter = OPRM1 agonism in mouse HTR2A counterscreen; shares compounds with HTR2A ag; U2OS OPRM1 beta-arrestin PathHunter, luminescence; DMSO 0%, DAMGO 9.3 µM 100%; activation, % at 9.3 µM; hit rate 5.3% among 2,300; AID 624380;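 active means mean activation above the mean of DMSO-only wells plus 3 SD, cut at about 0.5% in these data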
# HTR2A ag conf = confirmation of mouse HTR2A serotonin receptor agonists. AID 624381. shares compounds with HTR2A ag. activation, % at 7.6 µM. hit rate 19% among 2,300. CHO-K1 PathHunter beta-arrestin recruitment, luminescence; DMSO 0%, 30 µM serotonin 100%;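 active means mean activation across triplicates above the hit threshold derived in the original primary screen, cut at about 15% in these data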
# EBI2 conf = confirmation of human EBI2 receptor antagonists; shares compounds with EBI2 block; EBI2 beta-arrestin luminescence, 7a,25-OHC antagonism; inhibition, % at 5 µM; hit rate 29% among 2,400; AID 651997;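 active means inhibition of at least 50%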
# EBI2 ag = counter-screen for EBI2 antagonists: EBI2 agonist activity | shares compounds with EBI2 block | EBI2-expressing cells, agonist mode, luminescence, 60 min; 0% vehicle, 100% 7α,25-dihydroxycholesterol control | activation, % at 5 µM | 2,400 tested, under 10 active | AID 652000;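 active means activation of at least 50%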
# bGal cs = inhibits E. coli beta-galactosidase, counter-screen for EBI2 antagonists; shares compounds with EBI2 block; purified beta-galactosidase, luminescent Galacton Star, 15 min; inhibition, % at 5 µM; hit rate 1% among 2,400; AID 652176;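 active means replicate-average signal at least 3 plate SD below neutral wells, shown as high inhibition, flagging enzyme-inhibiting false positives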;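 further: higher means stronger loss of beta-gal luminescence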
# A number is an active result; 0 = inactive; - = no result given.
SMILES,HTR2A ag,EBI2 block,CCR6 antag,APJ antag,CXCR6 block,APJ agonist,MOR ag counter,HTR2A ag conf,others
CC1(c2cccc(Br)c2)NC(=O)N(CC(=O)NC2CCCCC2)C1=O (configuration not stated),0,0,0,0,0,0,-,-,
O=C1c2[nH]nc(-c3ccccc3O)c2C(c2ccc(F)cc2)N1Cc1ccco1 (configuration not stated),0,0,0,0,0,0,-,-,
CCOc1ccc(N=CC2=C(O)CC(C)(C)CC2=O)cc1,0,0,0,0,0,0,-,-,
Cc1sc(NC(=O)/C=C/C(=O)O)c(C(N)=O)c1-c1ccc(C(C)(C)C)cc1,0,0,0,0,0,0,-,-,
CC(Nc1ccc(Br)cc1)C(=O)Nc1cccc(S(=O)(=O)N2CCOCC2)c1 (configuration not stated),0,0,0,0,0,0,-,-,
COc1ccc(NC(=O)Nc2nc(C(N)Cc3ccc(C(F)(F)F)cc3)cs2)cc1 (configuration not stated),21,0,-,-,0,-,1.5,0,
CC(=O)c1c(C)nc2cc(Cl)ccc2c1N,0,0,0,0,0,0,-,-,
C[C@@H]1[C@@H](Sc2ccccc2)CC(=O)O[C@@H]1c1ccc(-c2ccccc2)cc1,0,0,0,0,0,0,-,-,
COc1ccc(NC(=O)CN2CCC(C)CC2)c([N+](=O)[O-])c1,0,0,0,0,0,0,-,-,
Cc1cc2c3c(c1)C(C)(c1ccccc1)CC(C)(C)N3C(=O)C21C(C#N)=C(N)OC2=C1C(=O)CC(C)(C)C2 (configuration not stated),0,0,0,0,0,0,-,-,
COc1ccc(C(=O)c2ccc(N3CCOCC3)c([N+](=O)[O-])c2)cc1,0,0,0,0,0,0,-,-,
CN1CCc2c(sc(NC(=O)Cc3ccccc3)c2C#N)C1,18,0,0,0,0,0,0,69,
COc1ccc2[nH]cc(CCNS(=O)(=O)c3ccc(NC(C)=O)cc3)c2c1,31,0,0,0,0,0,0,15,
Cc1cc(NC(=O)CSc2nnc(-c3ccc(S(=O)(=O)N4CCCC4)cc3)n2C)no1,18,0,0,0,0,0,0,0,
O=C(CN1C(=O)c2cccnc2Oc2ccc(Cl)cc21)N1CCOCC1,14,0,0,0,0,0,0,0,
COc1cc2c(cc1OC)-c1n[nH]c(=S)n1C(C)(C)C2,0,0,0,0,0,0,-,-,
O=C(Nc1ccccc1F)c1ccc(CN2CCN(c3ccccc3)CC2)cc1,20,0,0,0,0,0,0.8,95,
O=C(c1ccc(Br)o1)N1CCN(c2ccccn2)CC1,0,0,0,0,0,0,-,-,
Cc1cc(C)cc(N(CC(=O)NC2CCCC2)S(=O)(=O)c2c(C)[nH]c(=O)[nH]c2=O)c1,0,0,0,0,0,0,-,-,
Cc1ccccc1S(=O)(=O)N(C)C[C@@H]1OCc2ccccc2-c2c(n(C)c3ccccc23)C(=O)N([C@H](C)CO)C[C@@H]1C,56,0,-,-,0,-,0,0,
COc1cc2c(cc1OC)CN(c1nc(CN3CCCC3)nc3sc(C)c(C)c13)CC2,35,0,0,0,0,0,0,32,
O=C1N[C@@H](Cc2ccccc2)COC(=O)[C@H](Cc2ccc(F)cc2)CC/C=C/C[C@@H]1CC(=O)N(CCO)Cc1ccccc1,0,0,0,0,0,0,-,-,
O=C(CNC(=O)c1ccc(Br)o1)NNC(=O)c1ccccc1O,16.6,0,0,0,0,0,0,0,
C=C(C)C(=O)OCC(O)COc1ccc(C(C)(C)c2ccc(OCC(O)COC(=O)C(=C)C)cc2)cc1 (configuration not stated),17,0,0,0,0,0,0,0,
Cc1cccc(C)c1NC(=O)c1cn(-c2ccccc2)nc1-c1ccccc1,21,0,0,0,0,0,0,0,
SMILES,HTR2A ag,EBI2 block,CCR6 antag,APJ antag,CXCR6 block,APJ agonist,MOR ag counter,HTR2A ag conf,others
COc1cc(OC)cc(-n2nnnc2SCC(=O)NCCc2ccc(OC)c(OC)c2)c1,0,0,0,0,0,0,-,-,
C/C=C/C(=O)OCC(=O)Nc1ccc(C)c(S(=O)(=O)N(C)C)c1,0,0,0,0,0,0,-,-,
CC(=O)N1Cc2ccccc2CC1C(=O)NCc1ccccc1F (configuration not stated),15.9,0,0,0,0,0,0,0,
Cc1ccc(N(CC(=O)NC2CCCC2)C(=O)c2c(C)noc2C)cc1C,15,0,0,0,0,0,0,0,
CCC(c1nnnn1-c1c(C)cccc1C)N1CCN(C/C=C/c2ccccc2)CC1 (configuration not stated),27,58,-,-,0,-,0,78,EBI2 conf=0;EBI2 ag=0;bGal cs=0
Cc1ccc(S(=O)(=O)N/N=C/c2c(F)cccc2Cl)cc1,15,0,0,0,0,0,0,0,
CCN(C(=O)COC(=O)/C=C/c1c(C)nn(-c2ccccc2)c1C)c1c(N)n(Cc2ccccc2)c(=O)[nH]c1=O,18,0,0,-,0,-,0,0,
Oc1ccccc1C=NNC(=S)NC1CC2C=CC1C2 (configuration not stated),19,0,-,-,0,-,0,0,
CCN(CC)c1ccc(NC(=O)C2=CCN(S(=O)(=O)c3ccc(F)cc3)CC2)c(C)c1,17,0,0,0,0,0,0,0,
O=C(c1ccc(NC2=NC3CS(=O)(=O)CC3S2)cc1)N1CCN(c2ccccc2F)CC1 (configuration not stated),24,0,0,0,0,0,0,0,
COC(=O)c1cc(=O)n(Cc2ccco2)c(=Nc2ccc(F)cc2)s1,0,0,0,0,0,0,-,-,
O=C1CC(c2ccccc2)Cc2nc(NC3CC3)ncc21 (configuration not stated),0,0,0,0,0,0,-,-,
OC(COc1ccc2cc(Br)ccc2c1)CN1CCN(c2ccccn2)CC1 (configuration not stated),24,82,0,0,0,0,0,108,EBI2 conf=0;EBI2 ag=0;bGal cs=0
COc1ccc(CNC(=O)c2ccc(N3CCCC3=O)cc2)cc1,0,0,0,0,0,0,-,-,
C=CCn1c(SCC(=O)c2ccc(Cl)cc2)nnc1-c1ccc2c(c1)OCO2,32,0,0,0,0,0,0,0,
COc1ccc(CCn2c3c(c(=O)[nH]c2=O)C(NC(=O)c2cccs2)(C(F)(F)F)C(=O)N3)cc1OC (configuration not stated),15,0,0,0,0,0,0,0,
